Measurements gathered from unrelated publications.
Compare with care: the assays were run in different laboratories.
CDK1: Cyclin-dependent kinase 1 (CDK1, Homo sapiens, UniProt P06493)
CDK9: Cyclin-dependent kinase 9 (CDK9, Homo sapiens, UniProt P50750)
SGK2: Serine/threonine-protein kinase Sgk2 (SGK2, Homo sapiens, UniProt Q9HBY8)

SMILES	target	assay	system	conditions	quantity	value
Cc1cc2c(C(N)=O)c(N)n(-c3c(C)ccc(O)c3C)c2nc1C	Proto-oncogene tyrosine-protein kinase Src (SRC, Homo sapiens, UniProt P12931)	enzyme activity, inhibitor, TR-FRET	–	1.524 nM	inhibition	20.4%
COc1ccc2oc(-c3ccc4nc(N)oc4c3)c/c(=N\c3ccccc3NC(=O)CCN)c2c1	Proto-oncogene tyrosine-protein kinase Src (SRC, Homo sapiens, UniProt P12931, T341M)	cell-free assay	–	1 µM	remaining signal	90%
COc1cc(Br)cc(C2NC(=O)NC(C)=C2C(=O)OCc2ccccc2)c1O (stereo not shown)	Voltage-dependent T-type calcium channel subunit alpha-1H (CACNA1H, Homo sapiens, UniProt O95180)	ion current, inhibitor, patch clamp	HEK293	10 µM	inhibition	> 60%
C[C@]1(O)CCCN(c2nc(Nc3ccc(S(=O)(=O)N[C@H]4CC[C@H](CN5CCN(c6ccc(C7CCC(=O)NC7=O)cc6F)CC5)CC4)cc3F)ncc2C(F)(F)F)C1 (stereo partly shown)	CDK1	protein level, degrader, western blot	TOV21G	–	Dmax	82%
CC(C)(C)c1cnc(CSc2cnc(NC(=O)C3CCN(C(=O)CCCCCCCCCCN4Cc5cc6c(cc5C4)C(=O)N(C4CCC(=O)NC4=O)C6=O)CC3)s2)o1 (stereo not shown)	CDK9	protein level, degrader, western blot	TC-71	25 nM	inhibition	89.1%
CCCCC(=O)Nc1ccc(-c2ccc3ncn(CCC)c(=O)c3c2)cn1	SGK2	binding, competition with immobilised ligand	–	0.5 µM	remaining binding	100%
C[C@H]1CN(c2ccc(C3CCC(=O)NC3=O)cc2F)CCN1CC12CCC(NS(=O)(=O)c3ccc(Nc4ncc(C(F)(F)F)c(N5CCC[C@](C)(O)C5)n4)c(F)c3)(CC1)CO2 (stereo partly shown)	CDK1	protein level, degrader, western blot	TOV21G	–	Dmax	32%
C1=C/COCc2cc(ccc2OCCN2CCCC2)Nc2nccc(n2)-c2cccc(c2)COC/1	Tyrosine-protein kinase Mer (MERTK, Homo sapiens, UniProt Q12866)	binding	–	0.1 µM	remaining binding	80%
CC(=O)ON=C1C=CC(=C(C#N)c2ccccc2)C=C1	Dual specificity protein kinase CLK1 (Clk1, Mus musculus, UniProt P22518)	enzyme activity, inhibitor, ADP detection	–	20 µM	activity vs control	99%
C[C@]1(O)CCCN(c2nc(Nc3ccc(S(=O)(=O)N[C@H]4CC[C@H](CN5CCN(c6ccc(C7CCC(=O)NC7=O)c(F)c6)CC5)CC4)cc3F)ncc2C(F)(F)F)C1 (stereo partly shown)	CDK1	protein level, degrader, western blot	TOV21G	–	Dmax	73%
NC/C(=C\F)COc1cccc(Cn2c(=S)[nH]c(=O)c3[nH]cnc32)c1	Myeloperoxidase (Mus musculus, UniProt P11247)	enzyme activity, inhibitor	–	10 µM	remaining activity	-4.18%
CN1C(=O)CCC(N2C(=O)c3cc4c(cc3C2=O)CN(CCCCCCCC(=O)N2CCC(C(=O)Nc3ncc(SCc5ncc(C(C)(C)C)o5)s3)CC2)C4)C1=O (stereo not shown)	CDK9	protein level, degrader, western blot	TC-71	25 nM	inhibition	5.1%
C#Cc1cc(-c2cc(Nc3nc(N[C@@H](C)c4ccc(F)cn4)ncc3Cl)n[nH]2)ccc1C=O	SGK2	enzyme activity, inhibitor	–	0.2 µM	inhibition	4.48%
